Results gathered from unrelated publications.
Protocols differ between the studies behind these lines.
Cell line: HepG2
Effect on: cell growth or viability

C[C@H]1[C@@H](O)O[C@@H]2O[C@@]3(C)CC[C@H]4[C@H](C)CC[C@@H]1[C@@]24OO3  IC50 (CCK-8; 48 h): > 50 µM
CCNC(=O)NNC(=O)c1ccc(Nc2nccc(-c3ccc(Cl)cc3)n2)cc1  IC50 (MTT; 24 h): 20.3 µM
Oc1ccc(Br)cc1-c1nc2ccccc2[nH]1  IC50 (MTT; 48 h): 8.94 µM
COc1cccc2c1C(=O)c1c(O)c3c(c(O)c1C2=O)C[C@@](O)(C(=O)CO)C[C@@H]3O[C@H]1C[C@H](N)[C@H](O)[C@H](C)O1  IC50 (MTT; 48 h): 0.12 µg/mL
CC(=O)O[C@H]1C(=O)[C@@]2(C)[C@H]([C@H](OC(=O)c3ccccc3)[C@]3(O)C[C@H](OC(=O)[C@H](O)[C@@H](NC(=O)c4ccccc4)c4ccccc4)C(C)=C1C3(C)C)[C@]1(OC(C)=O)CO[C@@H]1C[C@@H]2O  IC50 (MTT; 48 h): 4.75 µM
COC(=O)CN=c1scc(-c2ccccc2)n1-c1ccccc1  IC50 (MTT; 72 h): 75.5 µM
COc1cc(C2Oc3cc([C@H]4Oc5cc(O)cc(O)c5C(=O)[C@@H]4O)ccc3OC2CO)ccc1O (stereo partly shown)  IC50 (CCK-8; 72 h): 24.3 µM
C=CCn1c(-c2ccc([N+](=O)[O-])cc2)nc2ccc(C)cc21  IC50 (MTT): 63.5 µM
c1ccc(-c2ccccn2)nc1  IC50 (MTT; 48 h): > 50 µM
C=CCn1c(-c2ccc(Cl)c(Cl)c2)nc2ccccc21  IC50 (MTT): 66.1 µM
CC1=C(O)C(=O)C=C2C1=CC=C1[C@@]2(C)CC[C@@]2(C)[C@@H]3C[C@](C)(C(=O)OCCCCCCO)CC[C@]3(C)CC[C@]12C  IC50 (MTT; 48 h): 10.7 µM
O=C(NNC(=O)c1ccc(Nc2nccc(-c3ccc(Cl)cc3)n2)cc1)NC1CCCCC1  IC50 (MTT; 24 h): 13.1 µM
COc1cc2ncnc(Nc3ccc(F)c(Cl)c3)c2cc1NC(=O)N/N=C/c1cccn1CCCN1CCCCC1  IC50 (MTT; 72 h): 0.31 µM
CC1=C(O)C(=O)C=C2C1=CC=C1[C@@]2(C)CC[C@@]2(C)[C@@H]3C[C@](C)(C(=O)OCCCCO)CC[C@]3(C)CC[C@]12C  IC50 (MTT; 48 h): 0.63 µM
CC1=CC(C)(C)N(Cc2ccccc2)c2ccc(O)cc21  IC50 (MTT; 72 h): 20 µM
Cc1ccc2nc(-c3cccc(O)c3)[nH]c2c1  IC50 (MTT; 48 h): 95.3 µM
Oc1ncnc2cc(Nc3nc(-c4ccc(F)cc4)cs3)ccc12  IC50 (MTT): 7.92 µM
c1ccc2[nH]c(-c3ccncc3)nc2c1  IC50 (MTT; 48 h): 87.7 µM
CC1(C)CC[C@]2(C(=O)O)CC[C@]3(C)C(=CC[C@@H]4[C@@]5(C)CC[C@H](O)C(C)(C)[C@@H]5CC[C@]43C)[C@@H]2C1  IC50 (MTT; 48 h): > 100 µM
CCN(CC)C/C=N/NC(=O)Nc1cc2c(Nc3ccc(F)c(Cl)c3)ncnc2cc1O[C@H]1CCOC1  IC50 (MTT; 72 h): 2.38 µM
COc1cc(/C=C/C(=O)c2ccc(NC(=O)c3ccccc3CN3C(=O)c4ccccc4C3=O)cc2)cc(OC)c1OC  IC50 (MTT; 72 h): 1.62 µM
COc1cccc2c1C(=O)c1c(O)c3c(c(O)c1C2=O)C[C@@](O)(C(=O)CO)C[C@@H]3O[C@H]1C[C@H](N)[C@H](O)[C@H](C)O1  IC50 (MTT; 24 h): 3.6 µM
COc1cc2ncnc(Nc3ccc(F)c(Cl)c3)c2cc1NC(=O)N/N=C/c1cccn1CCCN(C)C  IC50 (MTT; 72 h): 0.05 µM
Cc1cc(=O)oc2ccc(-c3cc(-c4cccc(Cl)c4)nc(N)n3)c(O)c12  IC50 (MTT; 72 h): > 128 µg/mL
Cc1cc(C)cc(NC(=O)NNC(=O)c2ccc(Nc3nccc(-c4ccccn4)n3)cc2)c1  IC50 (MTT; 24 h): 20.3 µM
Cc1ccc2c(Br)cc(Br)c(O)c2n1  IC50 (MTT; 48 h): > 150 µM
CC1=C(O)C(=O)C=C2C1=CC=C1[C@@]2(C)CC[C@@]2(C)[C@@H]3C[C@](C)(C(=O)OCCO)CC[C@]3(C)CC[C@]12C  IC50 (MTT; 48 h): 0.62 µM
O=c1c(O)c(-c2ccc(O)cc2)oc2cc(O)cc(O)c12  IC50 (WST-1; 48 h): 34.4 µM
Cc1cc(=O)oc2ccc(-c3cc(-c4cccs4)nc(N)n3)c(O)c12  IC50 (MTT; 72 h): > 128 µg/mL
O=C(N/N=C/c1cccn1CCN1CCCC1)Nc1cc2c(Nc3ccc(F)c(Cl)c3)ncnc2cc1O[C@H]1CCOC1  IC50 (MTT; 72 h): 0.64 µM
CC1=C(O)C(=O)C=C2C1=CC=C1[C@@]2(C)CC[C@@]2(C)[C@@H]3C[C@](C)(C(=O)OCCCO)CC[C@]3(C)CC[C@]12C  IC50 (MTT; 48 h): 0.75 µM
O=C(N/N=C/c1cccn1CCN1CCOCC1)Nc1cc2c(Nc3ccc(F)c(Cl)c3)ncnc2cc1O[C@H]1CCOC1  IC50 (MTT; 72 h): 1.68 µM
CC(C)(C)NC(=O)NNC(=O)c1ccc(Nc2nccc(-c3ccccn3)n2)cc1  IC50 (MTT): > 40 µM
COc1ccc(Nc2nc(-n3nc(C)cc3C)nc(-n3nc(C)cc3C)n2)cc1  IC50 (MTT; 72 h): 5.42 µM
C#Cc1cccc(Nc2ncnc3cc(OCCOC)c(OCCOC)cc23)c1  IC50 (MTT): 6.83 µM
Nc1nc(-c2ccc(NC(=O)c3ccc(Cl)c(Cl)c3)cc2F)c[nH]1  IC50 (XTT; 24 h): 16.9 µM
COc1cc2ncnc(Nc3ccc(F)c(Cl)c3)c2cc1NC(=O)N/N=C/c1cccn1CCN1CCOCC1  IC50 (MTT; 72 h): 0.03 µM
O=[N+]([O-])c1ccc(Cn2cc(Cn3c4ccccc4c4nc5ccccc5nc43)nn2)cc1  IC50 (MTT; 24 h): > 100 µM
CN(C)CCn1cccc1/C=N/NC(=O)Nc1cc2c(Nc3ccc(F)c(Cl)c3)ncnc2cc1O[C@H]1CCOC1  IC50 (MTT; 72 h): 0.04 µM
Oc1ncnc2cc(Nc3nc(-c4ccc(Br)cc4)cs3)ccc12  IC50 (MTT): 9.85 µM
Cc1ccc(-c2ccc(O)cc2)c(C(=C2C=CC(=O)C=C2)c2ccc(O)cc2)c1C#Cc1ccc(O)cc1  IC50 (MTT; 48 h): 16.4 µM
Clc1ccnc2c1ccc1c(Cl)ccnc12  IC50 (MTT; 48 h): > 50 µM
Oc1cccc(-c2nc3ccccc3[nH]2)c1  IC50 (MTT; 48 h): 83 µM
Nc1ncnc2c1ncn2[C@@H]1O[C@H](CO)[C@@H](O)[C@H]1O  IC50 (WST-1; 48 h): 55.1 µM
COc1cc2c(Nc3ccc(NC(=O)c4ccccc4)cc3)ncnc2cc1OCCCN1CCOCC1  IC50 (MTS; 72 h): 0.6 µM
O=[N+]([O-])c1cccc(-c2nc3ccccc3[nH]2)c1  IC50 (MTT; 48 h): 39 µM
Oc1ncnc2cc(Nc3nc(-c4ccccc4)cs3)ccc12  IC50 (MTT): 11.9 µM
COc1cc2ncnc(Nc3ccc(F)c(Cl)c3)c2cc1NC(=O)N/N=C/c1cccn1CCN1CCCC1  IC50 (MTT; 72 h): 0.16 µM
O=C(NCCc1ccccc1)NNC(=O)c1ccc(Nc2nccc(-c3cccnc3)n2)cc1  IC50 (MTT): 5.48 µM
